Results on one molecule are retold here after ChEMBL document CHEMBL3785007 (Drug Metabol Drug Interact, 2011).

Data set [1] is described as follows: Clearance in healthy Chinese subject (8 subjects) with homozygous wild type NAT2 genotype at 300 mg, po administered after overnight fast by HPLC method. Type of data set: ADME, organism-based. The conditions noted are these: human, in vivo.
The test system of data set [2] is Homo sapiens. As to the kind of experiment: AUC in healthy Chinese subject (8 subjects) with homozygous wild type NAT2 genotype at 300 mg, po administered after overnight fast by HPLC method. Type of data set: ADME, organism-based. The following applies: in vivo. In a few lines: (§1)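 Plasma separated within 1 h and stored at −70°C. Deproteinised with 10% perchloric acid, then reversed-phase C18 HPLC with UV detection at 266 nm. AUC by trapezoidal method extrapolated to infinity; mean±SD.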

Data set [3] has as its system Mycobacterium tuberculosis. As to the kind of experiment: Antitubercular activity against Mycobacterium tuberculosis in tuberculosis patient assessed as compound level in serum required to cause 90% maximum early bactericidal activity at 0.2 to 12 mg/kg after 2 hrs. Type of data set: functional.
The test system of data set [4] is Homo sapiens. Put plainly: Clearance in healthy Chinese subject (8 subjects) with heterozygous mutant of NAT2 genotype assessed as N-acetylisoniazid at 300 mg, po administered after overnight fast by HPLC method. Type of data set: ADME, organism-based. The following applies: in vivo.
Data set [5] relates to Homo sapiens. Put plainly: Clearance in healthy Chinese subject (8 subjects) with homozygous mutant of NAT2 genotype assessed as N-acetylisoniazid at 300 mg, po administered after overnight fast by HPLC method. Type of data set: ADME, organism-based. The following applies: in vivo.
In data set [6] the test system is Homo sapiens. Put plainly: Clearance in healthy Chinese subject (8 subjects) with homozygous wild type NAT2 genotype assessed as N-acetylisoniazid at 300 mg, po administered after overnight fast by HPLC method. Type of data set: ADME, organism-based. The conditions noted are these: in vivo.
Data set [7] concerns Homo sapiens. Put plainly: AUC in healthy Chinese subject (8 subjects) with heterozygous mutant of NAT2 genotype at 300 mg, po administered after overnight fast by HPLC method. Type of data set: ADME, organism-based. The conditions noted are these: in vivo. In a few lines: as §1
Data set [8] relates to Homo sapiens. Put plainly: AUC in healthy Chinese subject (8 subjects) with homozygous mutant of NAT2 genotype assessed as N-acetylisoniazid at 300 mg, po administered after overnight fast by HPLC method. The following applies: in vivo. Type of data set: ADME, organism-based. In a few lines: as §1
Data set [9] has as its system Homo sapiens. As to the kind of experiment: Cmax in healthy Chinese subject (8 subjects) with homozygous mutant of NAT2 genotype assessed as N-acetylisoniazid at 300 mg, po administered after overnight fast by HPLC method. Type of data set: ADME, organism-based. More on the design: dose 300 mg, route oral. The conditions noted are these: in vivo.
The subject of data set [10] is Homo sapiens. As to the kind of experiment: AUC in healthy Chinese subject (8 subjects) with heterozygous mutant of NAT2 genotype assessed as N-acetylisoniazid at 300 mg, po administered after overnight fast by HPLC method. Type of data set: ADME, organism-based. The conditions noted are these: in vivo. In a few lines:
as §1

The subject of data set [11] is Homo sapiens. Put plainly: AUC in healthy Chinese subject (8 subjects) with homozygous mutant of NAT2 genotype at 300 mg, po administered after overnight fast by HPLC method. The conditions noted are these: in vivo. Type of data set: ADME, organism-based. An outline of the steps: as §1
The test system of data set [12] is Homo sapiens. As to the kind of experiment: Cmax in healthy Chinese subject (8 subjects) with homozygous wild type NAT2 genotype assessed as N-acetylisoniazid at 300 mg, po administered after overnight fast by HPLC method. Type of data set: ADME, organism-based. More on the design: dose 300 mg, route oral. The following applies: in vivo.
Data set [13] is described as follows: Clearance in healthy Chinese subject (8 subjects) with heterozygous mutant of NAT2 genotype at 300 mg, po administered after overnight fast by HPLC method. The conditions noted are these: human, in vivo. Type of data set: ADME, organism-based.
Data set [14] is described as follows: Clearance in healthy Chinese subject (8 subjects) with homozygous mutant of NAT2 genotype at 300 mg, po administered after overnight fast by HPLC method. Type of data set: ADME, organism-based. The following applies: human, in vivo.
In data set [15] the test system is Homo sapiens. As to the kind of experiment: AUC in healthy Chinese subject (8 subjects) with homozygous wild type NAT2 genotype assessed as N-acetylisoniazid at 300 mg, po administered after overnight fast by HPLC method. Type of data set: ADME, organism-based. The conditions noted are these: in vivo. In a few lines: as §1
Data set [16] is described as follows: Cmax in healthy Chinese subject (8 subjects) with homozygous wild type NAT2 genotype at 300 mg, po administered after overnight fast by HPLC method. Type of data set: ADME, organism-based. Also on record: dose 300 mg, route oral. The following applies: human, in vivo.
Data set [17] concerns Homo sapiens. As to the kind of experiment: Cmax in healthy Chinese subject (8 subjects) with heterozygous mutant of NAT2 genotype assessed as N-acetylisoniazid at 300 mg, po administered after overnight fast by HPLC method. The conditions noted are these: in vivo. Type of data set: ADME, organism-based. More on the design: dose 300 mg, route oral.
Data set [18] is described as follows: Cmax in healthy Chinese subject (8 subjects) with homozygous mutant of NAT2 genotype at 300 mg, po administered after overnight fast by HPLC method. Type of data set: ADME, organism-based. More on the design: dose 300 mg, route oral. The conditions noted are these: human, in vivo.
Data set [19] can be described thus: Cmax in healthy Chinese subject (8 subjects) with heterozygous mutant of NAT2 genotype at 300 mg, po administered after overnight fast by HPLC method. Type of data set: ADME, organism-based. Also on record: dose 300 mg, route oral. The following applies: human, in vivo.
The test system of data set [20] is Mycobacterium tuberculosis. As to the kind of experiment: Antitubercular activity against Mycobacterium tuberculosis in tuberculosis patient assessed as compound AUC (0 to infinity) required to cause 90% maximum early bactericidal activity at 0.2 to 12 mg/kg. Type of data set: functional, organism-based.

Consider `NNC(=O)c1ccncc1` [ISONIAZID], for which the CL/F in [1] is 501 mL/min; in data set [13] it was 320 mL/min; in data set [14], 130 mL/min. In addition, the AUC in the data set on Homo sapiens [2] stood at 10400 ng·h/mL; in the data set with Homo sapiens [7], 16300 ng·h/mL; with Homo sapiens [8], 19800 ng·h/mL; in the data set on Homo sapiens [10] it was 38000 ng·h/mL; in the data set with Homo sapiens [11], 42200 ng·h/mL; in the data set with Homo sapiens [15], 42200 ng·h/mL. Also, the AUC in [20] turned out to be 10500 ng·h/mL. For the same molecule, the Activity in data set [3] is 2.19 µg/mL. Further, the CL amounted to 8.03 L/h in the data set on Homo sapiens [4], 16.07 L/h with Homo sapiens [5] and 7.4 L/h in the data set on Homo sapiens [6]. Besides, the peak concentration (Cmax) with Homo sapiens [9] worked out at 1380 ng/mL; in the data set on Homo sapiens [12], 5590 ng/mL; in data set [16], 4930 ng/mL; with Homo sapiens [17], 3990 ng/mL; in [18], 8280 ng/mL; in data set [19] it was 5720 ng/mL.

As usually defined, the CL/F is clearance divided by bioavailability, as obtained after extravascular dosing. What is called Cmax is the maximum level reached in the sampled fluid or tissue.
